According to the EternaBench riboswitch data:

System: MS2 coat protein
Test: apparent Kd, MS2 coat protein; higher = weaker binding; RNA-MaP array; FMN 200 µM where present
How it was run: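 Designs were transcribed by stalled E. coli RNA polymerase on Illumina sequencing-chip clusters. They were titrated with SNAP-549-labelled MS2 coat protein from 0.7 or 1.5 nM, doubling to 3 µM, in 100 mM Tris-HCl pH 7.5, 80 mM KCl, 4 mM MgCl2, BSA, DTT, yeast tRNA and Tween-20, without and then with constant ligand. The apparent Kd is the median of filtered per-cluster fits after normalisation of green signal to red-channel RNA signal and control-cluster median Fmax.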

[1] = designed as: ON switch for flavin mononucleotide, no ligand
[2] = ligand present: flavin mononucleotide, designed as: ON switch for flavin mononucleotide
[3] = designed as: OFF switch for flavin mononucleotide, no ligand
[4] = ligand present: flavin mononucleotide, designed as: OFF switch for flavin mononucleotide

Sequence | apparent Kd [1] | apparent Kd [2] | apparent Kd [3] | apparent Kd [4]
GUGGUCAGACAUGAGGAUCACCCAUGUGGAAUAAAUAACGGACAGGAUAUAGAAUAUAGGAUAUACUAGAAGGGUUGAUUGGUG | 55.7 nM | 57.3 nM | – | –
GUCAGCUCGUGAGGAUAUACAUGUGCUGGAGACAGCACUAAUAGAAUCACAUGAGGAUCACCCAUGUAGAAGGCACGAGCUGAU | – | – | 17 nM | 41.2 nM
UAAACACCCUCAUGUGCCUGAGGACAUGAGGAUCACCCAUGUAAGGAUAUAGCCAUUAAAUCUAACUAGAAGGUAUAGGAAAUC | – | – | 597 nM | 476 nM
AUGCUUUGUGUAGGAUAUGCAUACGGUACGUAUGCAGAAGGACAUGAGGAUCACCCAUGUAUAUUAUUAUUACAUAUCAUACAU | – | – | 35.3 nM | 229 nM
ACAAGAUCAGGAUAUACAUGAGGAUCACCCAUGUUUAUCAAAAAAAGGCUUUCAUCAUGUAGAAGGGAUCUUGU | – | – | 99 nM | 126 nM
GACAUACAUGAGGAUCACCCAUGUUCAAACGGGCAAGGAUAUGUGUGGAAACCAUACUAUACAGAAGGUGUCUGUC | 28.4 nM | 18.7 nM | – | –
GCCCGACAUGAGGAUCACCCAUGUGGGAAACCGCGAGGAUAUCCGGGCCCGAAAGGGCCCGGAGAAGGCGCCGGGC | 12.5 nM | 10.9 nM | – | –
UCCGCUCGAGGAUAUACAUGAGGAUCACCCAUGUUUCCCUGUUGCUUGGCCUCAGGAUGUAGAAGGCGACGCUA | – | – | 17.6 nM | 19.8 nM
UCAUGGAAGUAGAAGGGUAAUAUAUUAGAUUUUACUAUUAGAUGUAGAUAUACAGGAUAUGCGAACAUGAGGAUCACCCAUGUG | – | – | 62.7 nM | 35.6 nM
ACGAGGUCAGGAUAUACGGAGAGAGGGAGUUGGUUAGGGUAACAUGAGGAUCACCCAUGUAGAAGGGACUAGGG | – | – | 48.6 nM | 40.3 nM
AGAAAACAUGAGGAUCACCCAUGUGAGGAUAUCGAUGUCCAAAAAAAAGUGCGGGACUCGAGAAGGCACUUGGA | – | – | 28.6 nM | 37.6 nM
GAGCCUCCGUAGAAGGCCGCGGAAUUCGAACGCGGAGGAUAUACAUGAGGAUCACCCAUGUGAAAGUGGAAAGAUAAAACGCUU | – | – | 12.4 nM | 30.4 nM
GUCCGCUCGUGAGGAUAUACAACACUGCUUCGGCAGUGUAUUAAGAUCACAUGAGGAUCACCCAUGUAGAAGGCACGAGCUGAU | – | – | 13.7 nM | 289 nM
UGGUUCAUGGGAGGAUAUGGGAUGAUAACAUGAGGAUCACCCAUGUUAAAGAUGCCGAGAGGCAACUAGAAGGCCCAUGAACCU | 268 nM | 61.7 nM | – | –
GGUACCAUCACAGGAUAUGCUUUCCGUUGGGAAGCAGAAGGGUGUAACAUGAGGAUCACCCAUGUGGUGCCCGGGCGUGAGCCC | 135 nM | 15.6 nM | – | –
AAACAUGUCCGAGGAUAUCUGGAAACAUUUUCAAGAGAAGGCGGACAUGAGGAUCACCCAUGUCUCUCCUCAUCCAAUCCAAGU | – | – | 9.36 nM | 46.4 nM
CCGCAAAAGCAGGAUAUCGUAUCGGAUACGAUACGAGAAGGGUUUACAUGAGGAUCACCCAUGUUCCUUAGCGG | – | – | 31.5 nM | 36 nM
CACUGCAAUGUAGGAUAUCGACUGGAUAACAGUCGAGAAGGACAUGAGGAUCACCCAUGUACUAAUAGUGAUAAUAAAGCAGUG | – | – | 13.5 nM | 55 nM
UUACCUCAUGAGAAGGACAUGAGGAUCACCCAUGUAGGAUAUCGUGGGACACUGGUAUUGAAUCUUCGGAUUCAAUACCUGUGU | 465 nM | 29 nM | – | –
GUCAGCUCGUGAGGAUAUACAACACUGCUUCGGCAGUGUAUUAAGAUUACAUGAGGAUCACCCAUGUAGAAGGCACGAGCUGAU | – | – | 5.01 nM | 6.95 nM
GGAUAGGACAGAGGAUAUACGUGCUAGAGAUACUAGCAUAAUUUCCUCACAUGAGGAUCACCCAUGUAGAAGGCUGUCCUAUCG | – | – | 6.78 nM | 46.7 nM
UUUUAACAUGAGGAUCACCCAUGUGAGGAUAUCGAAAUUUAUAUUUAUAUUUAUAAUUCGAGAAGGCACAUUUU | – | – | 179 nM | 141 nM
AGCUGUGGCCGAGGAUAUCUAAACCUCGAAAACGAAAUAUAAUCGAACAUGAGGAUCACCCAUGUAGAGAAGGCGGUCUCAGCA | – | – | 69.6 nM | 211 nM
AGAUGACAAAGUCAUCUCGCUUUGACAUGAGGAUCACCCAUGUAGGAUAUAUUAAUCAAAGAUUAAUAGAAGGACAUGUUUCUG | – | – | 87.1 nM | 172 nM
AAACAUGUCCGAGGAUAUCUGGAAACAUUUCCAAGAGAAGGCGGACAUGAGGAUCACCCAUGUCUCUCCUCAUCAAAUCCAAGU | – | – | 24.6 nM | 287 nM
AACCGUGCGGAGGAUAUUGAUAUCCCAGUCUAUCAAGAAGGCUGCACAUGAGGAUCACCCAUGUGAUCCGUGCU | – | – | 21.2 nM | 116 nM
UUCUCGAUGUAGAAGGCCGCGUCCGGCUCACGCGGAGGAUAUACAUGAGGAUCACCCAUGUGUUUGUGGCUUAUAUGGUACGAA | – | – | 43 nM | 212 nM
GUCAGCUCGUGAGGAUAUACAUGUGCUGGAAACAGCACUAAUUAAAUCACAUGAGGAUCACCCAUGUAGAAGGCACGAGCUGAU | – | – | 16.4 nM | 23.6 nM

Sequence | apparent Kd [1] | apparent Kd [2] | apparent Kd [3] | apparent Kd [4]
AACCGCGAUCGGCCUGGCACGUCGAGAAGGGUACGUGACCUGCUUUACAUGAGGAUCACCCAUGUACAGGAUAUCGAAUAGCCG | – | – | 6.2 nM | 6.68 nM
UCCUUGUCCUGAGGAUAUCCGCGGUGACCAAAAGGAGAAGGCAGGACAUGAGGAUCACCCAUGUACCCAGAAAACGUGCAGAGU | – | – | 30.1 nM | 197 nM
GGAUGAGCAAUAGGAUAUGCUGGUAUUGAAUGGGUAGAAGGAUUUCUAGUGGUAAAGACAUGAGGAUCACCCAUGUAGCGGCCC | 328 nM | 265 nM | – | –
AAGGAGUUAGGAUAUGCUGCUCGUCACUUGCGUGAUGAGUAGCAGAAGGGACAUGAGGAUCACCCAUGUAAAAA | – | – | 45.3 nM | 21.2 nM
AGCUAGUCAGGAUAUACAAACAUGUCAAAAGACGUGAGGGAACAUGAGGAUCACCCAUGUAGAAGGGACUAGCA | – | – | 53.6 nM | 195 nM
AGCUAGUGAGGAUAUACGAACAUGUCAAAAGACGUGAAAUAACAUGAGGAUCACCCAUGUAGAAGGCACUAGCA | – | – | 19.2 nM | 16.7 nM
CGAUUUUUGAUCCGUUUUUUCUACAUGAGGAUCACCCAUGUGCAGGAUAUCGUGGUGUUUUACUACGAGAAGGGCAAUUUCACG | – | – | 84.8 nM | 198 nM
AGUCAUACAGGAUAUACAUGAGGAUCACCCAUGUAAAUCCUAAAAAGAAAAUCCUCAUGUAGAAGGGUAUGACA | – | – | 13.6 nM | 9.24 nM
UUAGACGUCGUAGGAUAUGUAGGAUAUUCCUACAUGAGGAUCACCCAUGUUGACAUGGAAGAAGGACAGAAGGACGAUGUCCAU | 307 nM | 4.91 nM | – | –
CGUGACUCAGGAUAUCUAUAGUGUCACAUGAGGAUCACCCAUGUCCAGCGAAAGCUGGAGGGAGAAGGGAGUCACG | – | – | 96.7 nM | 39.9 nM
UUUAUGUCAGGAUAUACAUGAGGAUCACCCAUGUAUAUCUAAAAAUAUACAUGGGAAUGUAGAAGGGACCUCCU | – | – | 53 nM | 46.3 nM
AACCGACAUGAGGAUCACCCAUGUCAGGAUAUGGACUGACACCGAAAGAGUGGAGGAACCAGAAGGGACUGGGC | – | – | 32.4 nM | 69.5 nM
GAUGACAUGAGGAUCACCCAUGUGAUGGUUUGAGGUGGUUACAGAAGGGACGUAUAGUGGUGUGGUCAGGAUAUGUAGAAUCUU | 157 nM | 42.1 nM | – | –
GGUGCGUUUGUGAGGAUAUGCUGGUCCUUGGAUCAGCAGAAGGCACAUGAGGAUCACCCAUGUGGUGUCGUACC | – | – | 447 nM | 47.3 nM
AUAUCCGAAGCAGGAUAUCGACGAGGUGUCGAGAUAGAGCGUACUCACAUGAGGAUCACCCAUGUCGAGAAGGGCUAUAGGAUA | – | – | 22.2 nM | 83.4 nM
AAUGUUUGAUUCCACUUAUACAUGAGGAUCACCCAUGUUAUCGAGGAUAUGCAUUAGAGCGUUUAGCAGAAGGCGAUGUAAUUG | – | – | 7.41 nM | 20.3 nM
CACAAGAAAGUCGAAGGUUGAAGUAGAAGGACAAUAACAUGACAUGAGGAUCACCCAUGUGCCAUGUAGGAUAUGCUUUAAUCG | – | – | 8.54 nM | 8.34 nM
GAGAGACAUGAGGAUCACCCAUGUAGAAUAGAACAAGGAUAUGUGGAAGGCGGAGGAGAGACAGAAGGUGUAGGAG | 108 nM | 52.9 nM | – | –
AAAUUUAACGAAGGAUAUACUAACAUGAGGAUCACCCAUGUGUGUUUCGUGUUGCUGAAAUUCGGGUAGAAGGUCGUAUACAUA | – | – | 41 nM | 28.7 nM
CUACGAGCGCCACAGGAUAUACUGAGACUCACAUGAGGAUCACCCAUGUCCAAUUCUCCCAAAUAGUAGAAGGGUGACGCGCUCG | 699 nM | 53.3 nM | – | –
CUUUGAUGAGGAUAUCGAGGUUAGUACAUGAGGAUCACCCAUGUUAUCCAGGUGUCGGAUCGAGAAGGUAUUGGAC | – | – | – | 17.5 nM
CUAGUUGUCGCAGGAUAUGCCCGCUGGUUGGAGGCAGAAGGGUGACACCAAAUAUUAUACAUGAGGAUCACCCAUGUCGCCAGC | 21.4 nM | 20.6 nM | – | –
AUAGUUUUCAUAGGAUAUUGAAUUAUAUUUAAUCAAGAAGGAUGAAUACAUGAGGAUCACCCAUGUUAACAUGGAUUAAGUAGU | – | – | 20.9 nM | 44.3 nM
CGAGUUUUUGAGAAGGCAUAAUAUAUAAUACCACAUGUUUACAUGAGGAUCACCCAUGUUUCCUAUGAGGAUAUCAGAAUAUCG | – | – | 16.1 nM | 14.4 nM
CCAGCGUAUGUGAGGAUAUGCUGGUCCUUGGAUCAGCAGAAGGCACAUGAGGAUCACCCAUGUGAGAACGUUGG | – | – | 26.5 nM | 187 nM
CUUUUGUGAGGAUAUUAGUAGUAAACGAACAAAAUUAUUACUGAGAAGGCACAUGAGGAUCACCCAUGUUCCUC | – | – | 46 nM | 575 nM
AACAUGAGGAUCACCCAUGUCCCACCAGAAGGCUGGCGGUGGUAGGAAAGGCUACGACAAAUAACAGAGGAUAUGGUGAAUGCA | 88.9 nM | 20.8 nM | – | –
